Cardiac RTF inh = cardiac RTF calcium sensitivity inhibitors, primary screen, biochemical, IANBD-TnC fluorescence, EC70 calcium | Troponin I, cardiac muscle (Homo sapiens) + Troponin T, cardiac muscle (Homo sapiens) + … | IANBD-labeled cardiac RTF, Ca2+ fluorescence | inhibition, % at 7.15 µM | 340,000 tested, 0.12% active | AID 493244, 2011;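 active means inhibition above the mean inhibition of all tested compounds plus 3 SD, cut at about 17% in these data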;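 further: assay run at fixed EC70 calcium of 1.6 mM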
SUMO Mot1 rescue = yeast Mot1-301 growth rescue at high temperature, primary screen, SUMOylation pathway inhibitor project, S. cerevisiae, ATP luminescence, 38.5C | S. cerevisiae Mot1-301 growth rescue; percent above DMSO median, 100 means doubled | growth rescue, % at 18.8 µM | 320,000 tested, 1% active | AID 2716, 2010;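 active means every valid replicate shows activation above 250% relative to neutral control wells; inactive means the rest, any valid replicate at or below 250%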
Efflux pump mplx = inhibitors of Candida efflux pumps in yeast, primary screen, S. cerevisiae, Nile Red, multiplex; 330,000 tested, 0.44% active; S. cerevisiae Candida pump triplex; inhibition, % at 10 µM; AID 485275, 2010;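 active means plate passing quality check with inhibition over a set limit, or well fluorescence over plate mean plus 4 SD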;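 further: Nile Red retained in pooled yeast measured as flow cytometry median fluorescence; higher means more Nile Red kept so more efflux inhibition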
cardiac RTF act = cardiac RTF calcium sensitivity activators, primary screen, biochemical, IANBD-TnC fluorescence, EC20 calcium | IANBD-labeled TnC RTF fluorescence at EC20 calcium; 0% EC20 calcium, 100% full calcium | activation, % at 7.2 µM | 340,000 tested, 0.24% active | AID 493008, 2010;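 active means activation above the mean over all tested compounds plus 3 SD, cut at about 30% in these data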;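 further: rise in fluorescence read as greater calcium sensitivity of cardiac thin filaments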
UCH37 inh = inhibitors of human UCH37 deubiquitinase, primary screen, biochemical, Ub-AMC cleavage, fluorescence. AID 588478, 2011. Ubiquitin carboxyl-terminal hydrolase isozyme L5 (Homo sapiens), Q9Y5K5. 330,000 tested, 0.33% active. purified proteasome/UCH37. inhibition, % (test concentration not listed);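 active means mean inhibition over replicate wells above about 20%, limit read from the data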
Target sequence (Q9Y5K5 whole entry, looked up): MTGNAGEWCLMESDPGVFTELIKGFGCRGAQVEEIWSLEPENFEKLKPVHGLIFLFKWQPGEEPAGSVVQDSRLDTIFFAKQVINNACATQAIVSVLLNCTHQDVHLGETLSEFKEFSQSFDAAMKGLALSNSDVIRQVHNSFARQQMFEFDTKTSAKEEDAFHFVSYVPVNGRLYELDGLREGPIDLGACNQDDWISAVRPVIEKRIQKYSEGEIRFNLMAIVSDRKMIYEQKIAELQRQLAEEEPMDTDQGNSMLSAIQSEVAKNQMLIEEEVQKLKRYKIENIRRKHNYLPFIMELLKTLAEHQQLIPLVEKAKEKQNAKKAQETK
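assay system = human UCH37 enzyme supplied as purified proteasome complex | amount = proteasome at 0.15 nM in the dispensed enzyme solution | schedule = 30 min compound-proteasome preincubation then 25 min substrate reaction, room temperature | measured by = fluorescence, ex 355 nm, em 460 nm | benchmarks = no-proteasome wells (full inhibition) and compound-free wells (no inhibition)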
ARNT TACC3 PPI = disruptors of ARNT/TACC3 protein interaction, primary screen, biochemical, AlphaScreen, single concentration. Transforming acidic coiled-coil-containing protein 3 (Homo sapiens), Q9Y6A5. AID 623870, 2012. AlphaScreen His-ARNT PAS-B/GST-TACC3 binding, luminescence; TACC3 fragment carries E629A point mutation. 390,000 tested, 0.66% active. inhibition, % at 9.99 µM;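 active means mean inhibition of replicates at least 50% and at least half of replicates each reaching 50%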
Each line names hits and unclear results; the compound was inactive in the other large screens. A selection: hits, their analogues and other compounds. The true share with any hit is near 2.1%.

CCOC(=O)C(C)Sc1nc(-c2ccccn2)ncc1OC (stereo not drawn)	ARNT TACC3 PPI 60
O=C(O)Cc1ccccc1C(=O)O	none
c1ccc2c(c1)CCCN2Cc1nnc2n1CCCCC2	cardiac RTF act 37
Cc1ccc(N=Cc2nc(-c3ccc(C)cc3)oc2O)cc1	none (no result: SUMO Mot1 rescue, Efflux pump mplx)
COc1cc(C=NNC(=O)c2ccccn2)ccc1OC(=O)c1ccc(Br)cc1	none (no result: Cardiac RTF inh, SUMO Mot1 rescue, Efflux pump mplx, cardiac RTF act, ARNT TACC3 PPI)
CCC(=O)NNC(=S)NC(=O)c1ccc(C)cc1	none
Cc1cccc(CC(C)NC(=O)CCc2nnc(-c3ccccc3)o2)n1 (stereo not drawn)	none
N=c1n(Cc2ccccc2)c2ccccc2n1CC(O)c1ccco1 (stereo not drawn)	cardiac RTF act 39.8
O=S(=O)([N-]c1nc2ccccc2nc1-[n+]1ccc(CCCc2ccccc2)cc1)c1cccs1	none
O=C(NC(=S)Nc1ccc(S(=O)(=O)Nc2nccs2)cc1)c1ccccc1	none
CC(C)CC(NC(=O)c1ccc(Cl)cc1Cl)C(=O)O (stereo not drawn)	SUMO Mot1 rescue 271.0 (no result: ARNT TACC3 PPI)
CCCNC(=O)Cn1c(=O)/c(=C/c2ccc(-c3ccc([N+](=O)[O-])cc3)o2)s/c1=C\C(=O)C(C)(C)C	cardiac RTF act 52.3 (no result: SUMO Mot1 rescue, Efflux pump mplx)
O=C(COc1nncc2ccccc12)NCCC1=CCCCC1	none
CC(=NNC(=O)Cn1nc2ccccc2n1)c1ccc(F)cc1	none (no result: Cardiac RTF inh, SUMO Mot1 rescue, Efflux pump mplx, cardiac RTF act, ARNT TACC3 PPI)
CC1(C)CC(=O)CC(=NNC(=O)COc2ccc(Cl)cc2Cl)C1	none (no result: Cardiac RTF inh, SUMO Mot1 rescue, Efflux pump mplx, cardiac RTF act, ARNT TACC3 PPI)
C/C(=N/NC(=O)c1cccs1)c1c(C)[nH]n(-c2nc3ccccc3s2)c1=O	ARNT TACC3 PPI 47 (no result: UCH37 inh)
COc1cc(N)c2ncccc2c1Br	ARNT TACC3 PPI 107 (no result: SUMO Mot1 rescue, Efflux pump mplx)
C/C(=N/NC(=O)c1ccncc1)c1ccc(NC(=O)c2ccccc2)cc1	none (no result: UCH37 inh)
Cc1cccc(NC(=O)CNC(=O)c2sc3ccccc3c2Cl)n1	none
O=c1[nH]c2cc(Br)cnc2nc1C=C(O)c1ccc(F)cc1	none (no result: Cardiac RTF inh, SUMO Mot1 rescue, Efflux pump mplx, cardiac RTF act, ARNT TACC3 PPI)
Cc1c(NS(=O)(=O)c2ccc(Br)cc2)c(=O)n(-c2ccccc2)n1C	none
O=C(O)Cc1cccc(=O)c(O)c1C(=O)O	ARNT TACC3 PPI 93.2 (no result: SUMO Mot1 rescue, Efflux pump mplx, UCH37 inh)
CN(C)c1ccc(C=c2sc3n(c2=O)CCCN=3)cc1	none (no result: Cardiac RTF inh, SUMO Mot1 rescue, Efflux pump mplx, cardiac RTF act, ARNT TACC3 PPI)
CC[n+]1c(C=C2C=C(C)OC(C)=C2)sc2ccccc21	UCH37 inh 22.6 (no result: SUMO Mot1 rescue, Efflux pump mplx)
O=C(CSc1ccc2nnc(-c3ccccn3)n2n1)Nc1ccc2c(c1)OCO2	ARNT TACC3 PPI 51
CCCc1nc2ccccc2c(=O)n1/N=C/c1ccccc1O	ARNT TACC3 PPI 57.4 (no result: UCH37 inh)
O=C(Nc1ccc2c(c1)CCCN2C(=O)c1cccs1)c1ccccc1	none
Brc1ccc(NN=C(N=Nc2nn[nH]n2)c2ccccc2)cc1	UCH37 inh 22 (no result: Cardiac RTF inh, SUMO Mot1 rescue, Efflux pump mplx, cardiac RTF act, ARNT TACC3 PPI)
COc1ccccc1[C@]1(C)ON(c2ccccc2C(F)(F)F)C1=O	SUMO Mot1 rescue 296.4
COc1ccccc1-c1nc(-c2ccccn2)no1	none
CCOc1cc(/C=N/Nc2nn3cnnc3c3ccccc23)ccc1O	ARNT TACC3 PPI 57 (no result: UCH37 inh)
Nc1nc(CN2CCCCCC2)nc(Nc2ccc(F)cc2)n1	ARNT TACC3 PPI 48 (no result: SUMO Mot1 rescue)
COc1cccc(C=NNC(=O)c2[nH]c(C)c(C(=O)NN=Cc3cccc(OC)c3O)c2C)c1O	none (no result: Cardiac RTF inh, SUMO Mot1 rescue, Efflux pump mplx, cardiac RTF act, ARNT TACC3 PPI)
O=C(COc1ncnc2ccccc12)NCCC1=CCCCC1	none
CC(C)n1cc(CNC(=O)C2CCC(=O)N(Cc3ccccc3F)C2)cn1 (stereo not drawn)	SUMO Mot1 rescue 323.7
CS(=O)(=O)c1ccccc1-c1nnc(NC(=O)Cc2ccccc2)o1	ARNT TACC3 PPI 62
CC(=O)Oc1ccc(N2C(=O)C3C(C2=O)C(C(=O)c2ccc(Cl)cc2)N2CCCC32)cc1 (stereo not drawn)	cardiac RTF act 44.6
O=C1C=C(O)c2c(O)cc(O)c(O)c2C1=O	Cardiac RTF inh 31
Cc1c(C=O)c(Cl)n(C)c(=O)c1C#N	UCH37 inh 21.3
Cc1ccc(Nc2c(-c3ccc(C)o3)nc3ncccn23)cc1	none
Cc1noc(C)c1C(=O)NCCc1c(C)[nH]c2ccccc12	SUMO Mot1 rescue 296
COc1ccc(C=NN2CCOCC2)cc1COc1ccc(F)cc1	none (no result: Cardiac RTF inh, SUMO Mot1 rescue, Efflux pump mplx, cardiac RTF act, ARNT TACC3 PPI)
Cc1[nH]n(-c2ccccc2)c(=O)c1/C=N/NC(=O)c1ccc(O)cc1O	ARNT TACC3 PPI 71 (no result: UCH37 inh)
Cc1noc(C)c1C(=O)NCCCc1ccccc1	none
Cc1ccccc1CSc1nn2c(=O)c(C)nnc2s1	none
CCC(=O)Nc1nnc(SCC(=O)Nc2cccc(Cl)c2)s1	none
CC1(C)Cc2c(sc(NC(=O)COc3ccc(Cl)cc3)c2C#N)C(C)(C)N1	Efflux pump mplx 1.6
Cc1ccc2nc3cc([N+](=O)[O-])cc([N+](=O)[O-])c3cc2c1	none (no result: SUMO Mot1 rescue, Efflux pump mplx)
NS(=O)(=O)c1ccc(N2N=C(c3ccccc3)CC2c2ccccc2)cc1 (stereo not drawn)	cardiac RTF act 43
Cc1[nH]n(-c2ccccc2)c(=O)c1C=NCc1ccncc1	ARNT TACC3 PPI 20
